The list is not random: actives were taken first. Their share in the collection is about 12%.
PKD1 inh: blocks activity of human protein kinase D1; PKD1 kinase fluorescence polarization assay; inhibition, % (concentration not given with the values); actives 0.056% (n = 200,000); Q15139
Arbovirus anti: antivirals against arbovirus infection; arbovirus infection cell-based antiviral screen; inhibition, % at 10 µM; AID 1251; actives 0.37% (n = 200,000); in the data active = inhibition above about 30%
Wee1 degr inh: blocks degradation of human Wee1 kinase; P30291; HeLa Luc-Wee1K328M stability, luciferase luminescence; 100% = proteasome inhibitor MG132 effect; reporter increase, % at 5 µM; actives 1.2% (n = 220,000); AID 1321;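 active = activation above the mean of all tested compounds plus 3 SD, set per screening run, cut at about 8.8% in these data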;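 also: cells exposed to compound for 20 h before luminescence read; 0% = DMSO alone and 100% = MG132 at 30 µM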
Target sequence (P30291 whole entry K328M): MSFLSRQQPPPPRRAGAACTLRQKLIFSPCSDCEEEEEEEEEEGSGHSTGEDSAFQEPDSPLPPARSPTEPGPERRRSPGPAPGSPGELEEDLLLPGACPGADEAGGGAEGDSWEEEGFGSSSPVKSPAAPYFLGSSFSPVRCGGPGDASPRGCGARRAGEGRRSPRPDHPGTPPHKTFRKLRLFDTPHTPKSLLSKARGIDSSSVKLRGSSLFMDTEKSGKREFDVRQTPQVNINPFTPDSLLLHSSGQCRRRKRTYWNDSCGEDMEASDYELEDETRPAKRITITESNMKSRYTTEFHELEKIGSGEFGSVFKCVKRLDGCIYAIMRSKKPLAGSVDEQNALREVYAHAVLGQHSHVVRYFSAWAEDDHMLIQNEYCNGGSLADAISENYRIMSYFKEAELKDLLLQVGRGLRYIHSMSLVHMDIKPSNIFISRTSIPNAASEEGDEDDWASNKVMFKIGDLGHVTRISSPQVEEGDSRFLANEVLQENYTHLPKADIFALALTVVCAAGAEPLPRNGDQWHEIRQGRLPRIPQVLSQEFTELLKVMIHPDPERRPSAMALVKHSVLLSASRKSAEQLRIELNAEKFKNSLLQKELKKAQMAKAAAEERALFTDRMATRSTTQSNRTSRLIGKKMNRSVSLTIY
Rad51 HR inh: Rad51 (human) homologous recombination inhibition | hRad51 DNA strand exchange, fluorescence dequenching | inhibition, % at 10 µM | actives 0.085% (n = 200,000);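 active = inhibition above 40% at the single screening dose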;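 also: 0% = DMSO control wells and 100% = blanks with heterologous ssDNA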
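Test system – preformed human Rad51 ssDNA filaments · Reagent – Donor/quencher-labelled 47-bp dsDNA substrate · Incubation – 37 °C 15-min filament assembly, 30-min compound preincubation, 15-min exchange · Signal – FRET fluorescence dequenching, excitation 485 nm, emission 520 nm · Read-out – percent inhibition from fluorescence, normalised to plate control and blank means · Benchmarks – plate control and blank wells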
L major viab: reduces viability of Leishmania major promastigotes; resazurin fluorescence viability; inhibition, % at 10 µM; actives 9% (n = 200,000);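 also: promastigotes grown with compound for 44 hours at 28 °C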
CHOP inhibitor: blocks CHOP induction under ER stress; CHO-K1 CHOP-promoter luciferase, tunicamycin-induced, 15-18 h; inhibition, % at 10 µM; actives 3.8% (n = 220,000);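 active = compounds that reduced the stress-induced luciferase reporter signal by more than about 70% of percent inhibition, limit read from the data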;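 also: 0% = tunicamycin plus vehicle and 100% = wells without tunicamycin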
* hit, by the source's call; . = no result given. Rule as the data show it, unless noted: active = inhibition above about 50%; inactive = the rest.

SMILES	PKD1 inh	Arbovirus anti	Wee1 degr inh	Rad51 HR inh	L major viab	CHOP inhibitor
Cc1cc(/C=c2\sc3nc4ccccc4n3c2=O)c(C)n1-c1ccc(C(=O)O)cc1	-4	37*	7	-38	8	-27
O=c1c(Cc2ccc(F)cc2)c(O)ccn1Cc1ccc(Cl)cc1Cl	-3	-1	2	0	0	83*
CCOC(=O)c1ccc2c(c1)C(=O)N(C1CCCCC1)C2=O	-4	6	-1	-16	-7	29
Cc1ccc2[nH]c3c(c2c1)CN(C(=O)CN1CCN(c2ccccc2F)CC1)CC3	0	5	-2	-3	23	23
COc1ccc(C(=O)CSc2nn3c(=O)c(C(C)(C)C)nnc3s2)cc1	3	7	0	-4	11	15
Cn1c(/C(C#N)=C(\O)COc2ccc3ccccc3c2)nc2ccccc21	-7	-16	0	7	-7	93*
Cc1ccc(-c2cc(C(=O)N/N=C/c3c(C)nn(-c4ccccc4)c3C)n[nH]2)s1	-11	-9	0	9	58*	-7
Cc1[nH]nc(-c2ccc(O)cc2O)c1-c1ccc(Cl)cc1	4	-25	0	-7	5	46
CCOc1ccc2nc(SCC(=O)Nc3cc4c(cc3C(C)=O)OCO4)[nH]c2c1	2	4	-3	-3	3	-9
CC1CN(CC(=O)Nc2cccc(C(=O)Nc3cccc(C(F)(F)F)c3)c2)CC(C)O1 (stereo unspecified)	2	-17	1	4	13	18
Cc1cccc(N2CCN(C(=O)C34CC5CC(CC(C5)C3)C4)CC2)c1C	-6	-24	-3	14	7	72*
COC(=O)c1ccc(CSc2nc3c(c(=O)n2-c2ccc(F)cc2)SCC3)o1	2	-7	0	2	100*	13
C=CCNC(=S)NCc1cccnc1	-8	5	-2	4	80*	-30
CCCC(c1nnnn1CC(=O)OCC)N(Cc1cc2ccc(C)cc2[nH]c1=O)C1CCCC1 (stereo unspecified)	-10	-2	-1	.	11	61
NC(=O)C1CCN(CC(=O)Nc2ccccc2Sc2ccc(Cl)cc2)CC1	-2	7	1	-8	93*	7
Cc1ccccc1NC(=O)c1ccc(CN2CCc3ccccc3C2)cc1	-2	-8	-4	1	45	17
O=C(Cc1ccccc1)Nc1ccccc1C(=O)Nc1ccccc1	-5	-6	11*	-9	65*	31
Cc1cccn2c(=O)c3cc(C(=O)NCCN4CCOCC4)c(=N)n(CCc4ccccc4)c3nc12	-9	-6	0	.	66*	30
CCCOc1ccc(-c2nc(C#N)c(NCCCn3ccnc3)o2)cc1	-5	-21	1	4	10	20
CC1CCN(CCNC(=S)Nc2ccc(Cl)cc2)CC1	-2	2	-3	.	66*	-2
O=C(O)c1cc(-c2ccc(Cl)cc2)n(-c2ccccc2)n1	9	8	4	-2	-2	-10
COCCCNc1nc2c(-c3cccc(C)c3)nnn2c2ccccc12	0	12	49*	-5	3	6
CC(=O)Oc1ccc(N(C(C)=O)S(=O)(=O)c2cccs2)c2ccccc12	15	-33	1	.	100*	-48
O=C(Cn1cc([N+](=O)[O-])cn1)NCCc1nc2ccccc2[nH]1	1	-1	0	3	3	21
Cc1ccc2cc(C=C(C#N)C#N)c(N3CCCCC3)nc2c1	-2	30	0	2	99*	59
SMILES	PKD1 inh	Arbovirus anti	Wee1 degr inh	Rad51 HR inh	L major viab	CHOP inhibitor
CC(C)C(=O)N1CCC2(CC1)Oc1ccc(Cl)cc1C(=O)C21CC(c2cccnc2)=NO1 (stereo unspecified)	.	.	.	2	.	1
COC(=O)Cc1ccc(NC(=S)NCCSc2ccc(Cl)cc2)cc1	.	.	0	.	.	23
Cc1cc(=O)oc(C)c1C(=O)Nc1cccc(F)c1	.	.	-1	14	.	15
COc1ccc(-c2n[nH]c(C)c2-c2ccc(Cl)cc2)c(O)c1	-2	-41	-3	0	46	93*
Cc1ccccc1Nc1c(-c2cccnc2)nc2ccc(Br)cn12	0	-13	4	3	29	8
N#CCn1c2ccccc2c2nc3ccccc3nc21	3	12	-3	3	-2	24
C=CCn1c(SCC(=O)Nc2ccc(C(=O)OCC)cc2)nnc1-c1sc(N)nc1C	0	7	-1	1	58*	27
Cc1c(C#N)c(=O)c(-[n+]2ccccc2)c([S-])n1-c1ccc(Cl)cc1	.	.	-2	-9	.	-21
Oc1cc(OCc2ccccc2)ccc1-c1[nH]ncc1-c1ccccc1	.	.	1	.	.	5
Cc1ccc2cc(CN(Cc3nnnn3C3CCCCC3)CC3CCCO3)c(=O)[nH]c2c1 (stereo unspecified)	-3	-4	-1	3	94*	11
Cc1cc(N2CCCCC2)nc2ccc(NC(=O)c3ccc(Br)o3)cc12	2	-23	1	-4	94*	-38
c1csc(-c2noc(CN3CCc4sccc4C3)n2)c1	-3	-7	-2	-1	-6	42
COc1ccc(-c2nc3scc(-c4ccc(OC)c(OC)c4)c3c(=O)o2)cc1	-6	-10	-1	-1	22	92*
CC(=O)N1CCC(N(C(=O)Nc2ccc(C)c(C)c2)C2CCCC2)CC1	-12	-2	-2	4	-5	-21
CCN(CCNCC(O)COCc1ccc(Cl)cc1)c1cccc(C)c1 (stereo unspecified)	-1	-33	0	2	25	83*
CCN1C(=O)C(CC(=O)Nc2ccc(F)cc2)N(Cc2ccco2)C1=S (stereo unspecified)	-7	6	3	-9	7	20
CC(=O)NCCOc1nc(N2CCCCC2)nc(N2CCCCC2)n1	-6	-10	0	-4	96*	6
NC(=O)COC(=O)c1sc2ccccc2c1Cl	-2	2	-2	14	2	3
CCn1c(CNC(=O)c2cccs2)n[nH]c1=S	-8	-3	0	.	-6	-50
CC(C)(C)c1nc(N2CCN(C(=O)c3ccco3)CC2)c2nnn(Cc3ccccc3)c2n1	-3	-33	2	1	35	76*
Cc1ccc(C2C(C=Nc3c(C)n(C)n(-c4ccccc4)c3=O)=C(c3ccccc3)Oc3ccccc32)cc1 (stereo unspecified)	-15	17	3	11	56*	37
COC(=O)C1=C(O)/C(=C\c2ccc(CNC(=O)C(=O)Nc3ccc(C)cc3)o2)N=C1C	1	-15	5	13	-1	69
Cc1ccc(Cn2cnc3ccccc32)cc1	-1	13	0	2	78*	23
Cc1ccc(CN2CCN(C3CCOCC3)CC2CCO)cc1 (stereo unspecified)	-3	2	-1	.	62*	4
CC(=O)Nc1cc(C(=O)O)ccc1S(=O)(=O)c1ccc(C)cc1	3	1	9.2*	-3	-4	9
CCCc1cc(=O)[nH]c(SCC(=O)Nc2ccc(Br)cc2Br)n1	-2	22	1	-3	-1	12

Source: PubChem BioAssay (several laboratories)
